The source of these data is ChEMBL document CHEMBL4342528, “Discovery of a First-in-Class Protein Arginine Methyltransferase 6 (PRMT6) Covalent Inhibitor” (J Med Chem, 2020).

The source made the active and inactive calls. The calls are words filed in the database; no cut-off is given here.

Broadly, the IC50 is the concentration that gives 50% inhibition. The inhibition is the drop in the measured response relative to a control, in per cent.

The target in experiment [1] is T1, Protein arginine N-methyltransferase 6 (Homo sapiens, UniProt Q96LA8). Briefly: Inhibition of Flag-tagged PRMT6 (unknown origin) expressed in HEK293 cells incubated for 20 hrs assessed as reduction in H3R2me2a levels. The format is cell-based.
Experiment [2] concerns the target Histone-lysine N-methyltransferase, H3 lysine-36 specific (Homo sapiens) (UniProt Q96L73). Briefly: Inhibition of NSD1 (unknown origin) at 10 uM using [3H-SAM] and nucleosome as substrate incubated for 1 hr by scintillation proximity assay. The gist of the method:
(§1)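 Panel of 33 methyltransferases (22 PKMTs, 3 DNMTs, 8 PRMTs), each tested at 10 and 50 μM compound. Activity was read as ³H-methyl transfer from ³H-SAM in a radiometric assay done as previously described.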
Background: SPA uses beads or plates that emit light when radiolabelled molecules are held near them.

The species entered for experiment [3] is Homo sapiens. Briefly: Inhibition of DNMT3A/3L (unknown origin) at 50 uM using un-biotinylated Poly(2'-deoxyinosinic-2'-deoxycytidylic acid) substrate using [3H-SAM] at 50 uM incubated for 1 hr by scintillation proximity assay relative to control. The gist of the method: as §1
The target of experiment [4] is T2, Protein arginine N-methyltransferase 8 (Homo sapiens, UniProt Q9NR22). Briefly: Covalent binding affinity to human PRMT8 assessed as covalent adduct. formation at 300 uM pre-incubated for 1 hr by mass spectrometry. Put shortly: (§2)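 PRMT protein at 15 μM was incubated 1 h at room temperature with a 20-fold molar excess of inhibitor (300 μM). The reaction was quenched with 0.1% aqueous TFA, separated by HPLC (5–95% acetonitrile in water) and analysed by ESI time-of-flight LC/MS for protein–ligand adduct mass.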

Experiment [5] has as its target Histone-lysine N-methyltransferase SETDB1 (Homo sapiens) (UniProt Q15047). Briefly: Inhibition of SETDB1 (unknown origin) assessed as reduction in incorporation of [3H]-labeled methyl group into biotinylated substrate using [3H-SAM] at 10 uM incubated for 1 hr by scintillation proximity assay. Put shortly:
as §1

Experiment [6] is filed under the species Homo sapiens. Briefly: Selectivity index, ratio of IC50 for human PRMT4 to IC50 for human PRMT6.
Experiment [7] concerns the target Histone-lysine N-methyltransferase NSD3 (Homo sapiens) (UniProt Q9BZ95). Briefly: Inhibition of NSD3 (unknown origin) at 10 uM using [3H-SAM] and nucleosome as substrate incubated for 1 hr by scintillation proximity assay. Put shortly:
as §1

Experiment [8] addresses T1, Protein arginine N-methyltransferase 6. Briefly: Inhibition of PRMT6 (unknown origin) assessed as reduction in incorporation of [3H]-labeled methyl group into biotinylated substrate using [3H-SAM] at 10 uM incubated for 1 hr by scintillation proximity assay. Put shortly:
as §1
Target sequence in this assay (Q96LA8 whole entry, looked up): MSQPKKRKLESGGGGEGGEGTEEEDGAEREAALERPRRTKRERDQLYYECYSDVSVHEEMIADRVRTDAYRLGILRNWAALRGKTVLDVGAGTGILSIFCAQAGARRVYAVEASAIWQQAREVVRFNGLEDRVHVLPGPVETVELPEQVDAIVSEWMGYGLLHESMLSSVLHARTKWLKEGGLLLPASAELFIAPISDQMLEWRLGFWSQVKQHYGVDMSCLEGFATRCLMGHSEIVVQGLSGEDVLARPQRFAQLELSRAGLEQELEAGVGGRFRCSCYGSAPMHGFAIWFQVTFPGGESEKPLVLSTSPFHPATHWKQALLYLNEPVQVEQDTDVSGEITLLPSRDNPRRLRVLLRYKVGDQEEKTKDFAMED

Experiment [9] deals with T3, Histone-arginine methyltransferase CARM1 (Homo sapiens) (UniProt Q86X55).
T3 sequence (whole entry): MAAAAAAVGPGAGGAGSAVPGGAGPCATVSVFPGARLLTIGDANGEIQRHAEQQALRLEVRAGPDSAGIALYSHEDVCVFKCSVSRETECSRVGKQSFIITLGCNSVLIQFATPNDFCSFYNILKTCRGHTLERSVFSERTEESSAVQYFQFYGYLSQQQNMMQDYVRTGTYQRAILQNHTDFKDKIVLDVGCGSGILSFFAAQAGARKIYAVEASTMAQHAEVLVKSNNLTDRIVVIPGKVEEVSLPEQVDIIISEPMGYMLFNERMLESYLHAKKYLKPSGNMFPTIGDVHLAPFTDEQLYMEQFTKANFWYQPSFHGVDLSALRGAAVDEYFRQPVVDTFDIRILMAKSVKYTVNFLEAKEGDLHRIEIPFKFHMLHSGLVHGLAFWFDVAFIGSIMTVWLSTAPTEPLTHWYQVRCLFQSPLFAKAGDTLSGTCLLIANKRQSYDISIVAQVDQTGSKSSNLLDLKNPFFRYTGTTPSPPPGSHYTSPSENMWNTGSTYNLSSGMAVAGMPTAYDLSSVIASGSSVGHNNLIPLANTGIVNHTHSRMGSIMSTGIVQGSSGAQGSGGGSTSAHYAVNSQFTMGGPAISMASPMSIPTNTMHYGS
Briefly: Covalent binding affinity to human PRMT4 assessed as covalent adduct. formation at 300 uM pre-incubated for 1 hr by mass spectrometry. Put shortly: as §2

In experiment [10] the target is Histone-lysine N-methyltransferase PRDM9 (Homo sapiens) (UniProt Q9NQV7). Briefly: Inhibition of PRDM9 (unknown origin) assessed as reduction in incorporation of [3H]-labeled methyl group into biotinylated substrate using [3H-SAM] at 10 uM incubated for 1 hr by scintillation proximity assay. Put shortly:
as §1

For experiment [11], the target named is N-lysine methyltransferase KMT5A (Homo sapiens) (UniProt Q9NQR1). Briefly: Inhibition of SETD8 (unknown origin) assessed as reduction in incorporation of [3H]-labeled methyl group into biotinylated substrate using [3H-SAM] at 10 uM incubated for 1 hr by scintillation proximity assay. The gist of the method: as §1
In experiment [12] the target is DNA (cytosine-5)-methyltransferase 1 (Homo sapiens) (UniProt P26358). Briefly: Inhibition of DNMT1 (unknown origin) at 10 uM using double-stranded DNA substrate using [3H-SAM] incubated for 1 hr by scintillation proximity assay. The gist of the method: as §1
Experiment [13] addresses Protein arginine N-methyltransferase 1 (Homo sapiens, UniProt Q99873). Briefly: Covalent binding affinity to human PRMT1 assessed as covalent adduct. formation at 300 uM pre-incubated for 1 hr by mass spectrometry. The gist of the method: as §2
Experiment [14] deals with T4, Protein arginine N-methyltransferase 3 (Homo sapiens, UniProt O60678). Briefly: Inhibition of PRMT3 (unknown origin) assessed as reduction in incorporation of [3H]-labeled methyl group into biotinylated substrate using [3H-SAM] at 50 uM incubated for 1 hr by scintillation proximity assay relative to control. The gist of the method: as §1
The target in experiment [15] is T4, Protein arginine N-methyltransferase 3. Briefly: Covalent binding affinity to human PRMT3 assessed as covalent adduct. formation at 300 uM pre-incubated for 1 hr by mass spectrometry. Put shortly: as §2
The target of experiment [16] is T2, Protein arginine N-methyltransferase 8. Briefly: Inhibition of human PRMT8 using [3H]SAM as donor and [3H]methylated biotin-labeled peptide as substrate by scintillation proximity assay. The gist of the method: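 Radiometric SPA: ³H-methyl transfer from ³H-SAM to biotin-labeled peptide, captured on streptavidin/scintillant-coated plate, counts per minute read; substrate and cofactor each at their Km for the enzyme; compound titrated; IC50 from triplicate determinations, mean ± SD.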

Experiment [17] concerns the target Histone-lysine N-methyltransferase EHMT1 (Homo sapiens) (UniProt Q9H9B1). Briefly: Inhibition of GLP (unknown origin) assessed as reduction in incorporation of [3H]-labeled methyl group into biotinylated substrate using [3H-SAM] at 10 uM incubated for 1 hr by scintillation proximity assay. Put shortly:
as §1

The species entered for experiment [18] is Homo sapiens. Briefly: Selectivity index, ratio of IC50 for human PRMT3 to IC50 for human PRMT6.
The target of experiment [19] is Protein arginine N-methyltransferase 5 (Homo sapiens) (UniProt O14744). Briefly: Inhibition of PRMT5 (unknown origin) assessed as reduction in incorporation of [3H]-labeled methyl group into biotinylated substrate using [3H-SAM] at 10 uM incubated for 1 hr by scintillation proximity assay. The gist of the method:
as §1

The target in experiment [20] is Histone-lysine N-methyltransferase SUV39H1 (Homo sapiens) (UniProt O43463). Briefly: Inhibition of SUV39H1 (unknown origin) assessed as reduction in incorporation of [3H]-labeled methyl group into biotinylated substrate using [3H-SAM] at 10 uM incubated for 1 hr by scintillation proximity assay. The gist of the method:
as §1

T4 sequence (O60678 2-531 limits assumed): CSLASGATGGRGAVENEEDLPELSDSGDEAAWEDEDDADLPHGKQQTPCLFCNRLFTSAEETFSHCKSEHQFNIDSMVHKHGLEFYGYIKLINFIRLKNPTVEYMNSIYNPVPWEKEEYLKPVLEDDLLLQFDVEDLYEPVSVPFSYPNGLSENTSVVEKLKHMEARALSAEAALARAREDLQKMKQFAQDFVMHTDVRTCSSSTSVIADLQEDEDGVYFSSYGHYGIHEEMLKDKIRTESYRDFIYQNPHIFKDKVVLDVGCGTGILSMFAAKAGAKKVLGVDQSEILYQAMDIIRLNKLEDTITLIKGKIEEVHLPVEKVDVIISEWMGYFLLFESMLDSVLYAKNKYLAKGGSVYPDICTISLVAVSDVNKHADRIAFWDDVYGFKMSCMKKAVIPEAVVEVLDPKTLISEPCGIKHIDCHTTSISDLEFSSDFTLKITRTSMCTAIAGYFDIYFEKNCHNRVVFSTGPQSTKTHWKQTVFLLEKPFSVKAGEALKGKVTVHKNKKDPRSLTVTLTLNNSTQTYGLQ
Chain of Histone-lysine N-methyltransferase, H3 lysine-36 specific (Homo sapiens) (Q96L73 whole entry): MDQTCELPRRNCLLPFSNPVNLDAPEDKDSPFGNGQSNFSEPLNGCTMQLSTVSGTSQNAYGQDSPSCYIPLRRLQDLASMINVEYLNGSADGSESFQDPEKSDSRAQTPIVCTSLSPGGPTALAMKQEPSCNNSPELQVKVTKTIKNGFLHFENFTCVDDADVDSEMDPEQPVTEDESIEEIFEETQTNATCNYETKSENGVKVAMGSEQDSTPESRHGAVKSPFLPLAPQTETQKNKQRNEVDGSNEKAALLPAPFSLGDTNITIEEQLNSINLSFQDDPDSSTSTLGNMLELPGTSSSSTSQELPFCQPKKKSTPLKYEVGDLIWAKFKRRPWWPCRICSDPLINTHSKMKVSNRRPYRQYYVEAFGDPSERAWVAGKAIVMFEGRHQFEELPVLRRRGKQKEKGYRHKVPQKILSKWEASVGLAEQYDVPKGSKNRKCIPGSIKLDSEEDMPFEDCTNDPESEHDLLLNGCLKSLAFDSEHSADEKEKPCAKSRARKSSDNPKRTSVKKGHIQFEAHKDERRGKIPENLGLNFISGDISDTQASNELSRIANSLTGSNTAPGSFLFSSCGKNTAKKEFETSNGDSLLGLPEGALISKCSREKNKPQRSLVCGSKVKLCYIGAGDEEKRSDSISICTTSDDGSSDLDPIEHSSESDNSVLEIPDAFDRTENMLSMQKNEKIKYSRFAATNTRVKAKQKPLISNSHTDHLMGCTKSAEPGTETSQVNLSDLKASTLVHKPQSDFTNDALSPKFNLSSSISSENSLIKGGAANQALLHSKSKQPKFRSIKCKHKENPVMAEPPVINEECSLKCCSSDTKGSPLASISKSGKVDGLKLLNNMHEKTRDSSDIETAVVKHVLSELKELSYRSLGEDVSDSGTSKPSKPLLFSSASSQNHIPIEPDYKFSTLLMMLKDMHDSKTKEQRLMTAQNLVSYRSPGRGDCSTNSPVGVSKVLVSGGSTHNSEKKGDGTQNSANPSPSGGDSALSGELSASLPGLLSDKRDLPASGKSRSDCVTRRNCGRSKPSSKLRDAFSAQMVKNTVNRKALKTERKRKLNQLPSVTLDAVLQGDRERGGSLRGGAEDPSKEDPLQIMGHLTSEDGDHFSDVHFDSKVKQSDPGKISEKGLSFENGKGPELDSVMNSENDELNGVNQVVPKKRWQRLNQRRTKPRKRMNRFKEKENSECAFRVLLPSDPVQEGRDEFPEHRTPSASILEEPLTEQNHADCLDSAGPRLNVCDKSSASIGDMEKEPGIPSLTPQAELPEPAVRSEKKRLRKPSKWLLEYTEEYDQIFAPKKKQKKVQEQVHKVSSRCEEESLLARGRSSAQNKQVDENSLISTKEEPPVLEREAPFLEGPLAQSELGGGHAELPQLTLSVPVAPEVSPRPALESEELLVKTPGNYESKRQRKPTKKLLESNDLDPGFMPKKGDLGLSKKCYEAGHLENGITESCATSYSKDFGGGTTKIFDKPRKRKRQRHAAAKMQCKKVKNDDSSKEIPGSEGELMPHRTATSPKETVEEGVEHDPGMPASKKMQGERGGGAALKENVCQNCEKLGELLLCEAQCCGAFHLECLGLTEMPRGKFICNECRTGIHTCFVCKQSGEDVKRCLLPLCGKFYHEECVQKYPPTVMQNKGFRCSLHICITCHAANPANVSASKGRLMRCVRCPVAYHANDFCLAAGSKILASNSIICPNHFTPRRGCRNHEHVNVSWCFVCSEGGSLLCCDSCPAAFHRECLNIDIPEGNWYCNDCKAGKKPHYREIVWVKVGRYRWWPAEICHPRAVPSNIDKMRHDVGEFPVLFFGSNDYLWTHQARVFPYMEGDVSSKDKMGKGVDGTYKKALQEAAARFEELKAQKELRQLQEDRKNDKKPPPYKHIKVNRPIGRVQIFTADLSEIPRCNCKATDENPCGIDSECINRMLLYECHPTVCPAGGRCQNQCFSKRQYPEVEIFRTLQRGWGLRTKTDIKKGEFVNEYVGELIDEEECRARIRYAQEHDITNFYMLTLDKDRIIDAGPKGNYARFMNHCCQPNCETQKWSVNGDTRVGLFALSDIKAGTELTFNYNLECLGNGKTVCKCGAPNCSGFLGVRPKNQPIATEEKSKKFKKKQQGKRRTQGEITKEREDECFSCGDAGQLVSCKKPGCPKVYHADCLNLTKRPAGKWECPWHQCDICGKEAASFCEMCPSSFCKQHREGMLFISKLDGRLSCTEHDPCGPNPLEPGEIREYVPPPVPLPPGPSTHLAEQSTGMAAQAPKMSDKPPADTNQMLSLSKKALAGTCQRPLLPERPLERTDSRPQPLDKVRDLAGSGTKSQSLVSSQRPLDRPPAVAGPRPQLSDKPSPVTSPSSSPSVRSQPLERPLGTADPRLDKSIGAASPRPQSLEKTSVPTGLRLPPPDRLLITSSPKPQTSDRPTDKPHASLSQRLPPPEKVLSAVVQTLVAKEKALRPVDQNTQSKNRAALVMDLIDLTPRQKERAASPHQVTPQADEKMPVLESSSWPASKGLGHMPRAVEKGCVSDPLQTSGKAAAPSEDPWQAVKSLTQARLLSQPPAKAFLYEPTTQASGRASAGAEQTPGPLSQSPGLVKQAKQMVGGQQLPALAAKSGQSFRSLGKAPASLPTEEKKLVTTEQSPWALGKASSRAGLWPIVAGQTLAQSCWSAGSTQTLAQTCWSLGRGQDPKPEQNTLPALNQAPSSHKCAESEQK
Chain of Histone-lysine N-methyltransferase PRDM9 (Homo sapiens) (Q9NQV7 whole entry): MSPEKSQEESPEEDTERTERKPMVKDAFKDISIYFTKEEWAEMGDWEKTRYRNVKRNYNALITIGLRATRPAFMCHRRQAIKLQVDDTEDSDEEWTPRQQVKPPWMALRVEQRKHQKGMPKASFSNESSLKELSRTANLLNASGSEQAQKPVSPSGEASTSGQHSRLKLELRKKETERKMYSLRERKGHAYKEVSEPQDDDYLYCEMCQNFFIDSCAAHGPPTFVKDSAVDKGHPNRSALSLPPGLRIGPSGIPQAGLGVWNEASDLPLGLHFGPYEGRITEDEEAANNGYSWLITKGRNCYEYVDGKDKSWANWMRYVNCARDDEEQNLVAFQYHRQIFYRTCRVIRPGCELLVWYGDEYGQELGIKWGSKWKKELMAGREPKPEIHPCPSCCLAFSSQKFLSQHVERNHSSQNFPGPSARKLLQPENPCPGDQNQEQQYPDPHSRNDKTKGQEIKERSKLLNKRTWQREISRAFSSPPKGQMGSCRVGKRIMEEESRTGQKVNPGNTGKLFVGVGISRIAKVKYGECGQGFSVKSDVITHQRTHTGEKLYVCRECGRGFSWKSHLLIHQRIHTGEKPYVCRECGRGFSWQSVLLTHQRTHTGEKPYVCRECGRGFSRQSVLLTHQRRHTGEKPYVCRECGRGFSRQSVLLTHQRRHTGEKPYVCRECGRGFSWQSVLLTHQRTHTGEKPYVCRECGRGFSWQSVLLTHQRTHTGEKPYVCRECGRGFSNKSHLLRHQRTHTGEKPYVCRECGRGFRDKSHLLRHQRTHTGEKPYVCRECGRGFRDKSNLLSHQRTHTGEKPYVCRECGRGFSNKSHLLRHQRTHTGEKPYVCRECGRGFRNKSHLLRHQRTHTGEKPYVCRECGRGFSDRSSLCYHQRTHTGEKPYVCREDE
Chain of Protein arginine N-methyltransferase 1 (Q99873 whole entry, looked up): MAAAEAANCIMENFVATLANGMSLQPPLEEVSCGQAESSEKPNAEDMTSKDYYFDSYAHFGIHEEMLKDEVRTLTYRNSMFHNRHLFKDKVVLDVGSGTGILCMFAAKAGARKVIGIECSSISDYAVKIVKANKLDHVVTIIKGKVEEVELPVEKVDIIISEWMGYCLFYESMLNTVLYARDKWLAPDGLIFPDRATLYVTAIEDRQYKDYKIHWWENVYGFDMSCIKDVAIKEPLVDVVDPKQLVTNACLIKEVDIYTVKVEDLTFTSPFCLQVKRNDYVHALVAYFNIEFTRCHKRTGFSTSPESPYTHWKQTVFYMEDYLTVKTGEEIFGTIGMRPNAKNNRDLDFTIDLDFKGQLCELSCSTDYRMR

Regarding `C=CC(=O)Nc1cccc(-c2c[nH]cc2CN(C)CCN)c1`, the IC50 in experiment [1] is 1300 nM; in experiment [16], 110 nM. Further, the inhibition result was “Dose-dependent effect” in experiment [1], above 50% in the experiment listed under Homo sapiens [3], above 90% in experiment [8] and above 50% in experiment [14]. For the same molecule, the inhibition entry in experiment [2], in [5], in experiment [7], in experiment [10], in experiment [11] and in experiment [12] was “inactive” each time. In addition, the inhibition entry in [17], in experiment [19] and in experiment [20] was “inactive” in each case. Also, the outcome in experiment [4], in [9], in experiment [13] and in [15] was inactive. Also, the Ratio IC50 in the experiment filed under Homo sapiens [6] is 27; in the experiment filed under Homo sapiens [18], 167.
